Test results published in ChEMBL document CHEMBL4706482, “Structural optimization of aminopyrimidine-based CXCR4 antagonists” (Eur J Med Chem, 2020).
The source made the active and inactive calls. The calls are words filed in the database; no cut-off is given here.

Legend:
[1] = target: T1, C-X-C chemokine receptor type 4 (Homo sapiens, UniProt P61073); assay: Antagonist activity at CXCR4 in human HPBALL cells assessed as inhibition of APC-conjugate clone 12G5 antibody signal incubated for 3 hrs by flow cytometric analysis; type: cell-based
Target sequence in this assay (P61073 whole entry): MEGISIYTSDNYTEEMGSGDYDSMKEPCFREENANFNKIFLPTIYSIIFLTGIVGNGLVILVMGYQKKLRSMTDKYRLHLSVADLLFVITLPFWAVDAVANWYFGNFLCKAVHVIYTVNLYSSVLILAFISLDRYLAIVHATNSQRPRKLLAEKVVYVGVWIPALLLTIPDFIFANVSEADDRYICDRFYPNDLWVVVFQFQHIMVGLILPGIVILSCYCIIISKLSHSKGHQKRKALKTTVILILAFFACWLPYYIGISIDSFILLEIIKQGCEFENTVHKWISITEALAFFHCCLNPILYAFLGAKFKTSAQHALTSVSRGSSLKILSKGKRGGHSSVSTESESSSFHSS

CYP3A4 = CYP3A4 (Homo sapiens, UniProt P08684); assay: Inhibition of CYP3A4 in human liver microsomes using midazolam as substrate at 10 uM preincubated for 10 mins followed by NADPH addition and measured after 10 mins by LC-MS/MS analysis relative to control; type: ADME; conditions: probe midazolam, time 20 min
How it was run: (§1)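 Human liver microsomes 0.2 mg/mL in 100 mM phosphate, pH 7.4, compound 10 µM, probe substrate midazolam 1 µM (CYP3A4) or dextromethorphan 5 µM (CYP2D6). After a 10 min preincubation, reaction started with 1 mM NADPH, 37 °C for 10 min, then stopped with cold acetonitrile. Metabolites quantified by LC-MS/MS. Triplicate incubations.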

[2] = Efflux ratio in across basolateral to apical side over apical to basolateral side in human Caco2 cells at 10 uM after 90 mins by LC-MS/MS analysis; type: ADME, cell-based; conditions: Caco-2
How it was run: (§2)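 Caco-2 cells grown 21–28 days on polycarbonate inserts. TEER and Lucifer Yellow checked before and after the assay. Compound at 10 µM in HBSS with 25 mM HEPES, pH 7.4, tested A-B and B-A, 37 °C for 90 min. Samples quantified by LC-MS/MS against a standard curve.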

[3] = Protein binding in rat plasma; type: ADME, cell-free; conditions: read-out: PPB (converted)
CYP2D6 = CYP2D6 (Homo sapiens, UniProt P10635); assay: Inhibition of CYP2D6 in human liver microsomes using dextromethorphan as substrate at 10 uM preincubated for 10 mins followed by NADPH addition and measured after 10 mins by LC-MS/MS analysis relative to control; type: ADME; conditions: probe dextromethorphan, time 20 min; how it was run: as §1
[4] = target: T1, C-X-C chemokine receptor type 4; assay: Antagonist activity at CXCR4 in human CD4-positive T cells assessed as inhibition of CXCL12-induced calcium signal incubated for 20 mins by FLIPR assay; type: functional, cell-based, CD4+ve Th
Target sequence in this assay (P61073 whole entry): as above

[5] = Protein binding in mouse plasma; type: ADME, cell-free; conditions: read-out: PPB (converted)
[6] = target: T1, C-X-C chemokine receptor type 4; assay: Antagonist activity at CXCR4 in human MDA-MB-231 cells assessed as inhibition of CXCL12-mediated chemotaxis at 100 nM after 22 hrs by transwell assay; conditions: filed as antagonist
Target sequence in this assay (P61073 whole entry, looked up): as the sequence (P61073 whole entry) above

[7] = Protein binding in human plasma; type: ADME, cell-free; conditions: read-out: PPB
[8] = Intrinsic clearance in rat liver microsomes at 1 uM preincubated for 10 mins followed by NADPH addition and measured up to 60 mins by LC-MS/MS analysis; type: ADME, Microsome; conditions: time <=70 min, read-out: CLH
L929 = assay: Cytotoxicity against mouse L929 cells assessed as reduction in cell viability up to 1000 nM by CellTiter-Glo assay; type: cell-based
[9] = target: T2, C-C chemokine receptor type 6 (Homo sapiens) (UniProt P51684); assay: Antagonist activity at CCR6 in human CD4-positive cells assessed as inhibition of CCL20-induced calcium signal up to 10000 nM by FLIPR assay; type: functional, cell-based; conditions: CD4+ve Th, dose nM <=10000
T2 sequence (whole entry): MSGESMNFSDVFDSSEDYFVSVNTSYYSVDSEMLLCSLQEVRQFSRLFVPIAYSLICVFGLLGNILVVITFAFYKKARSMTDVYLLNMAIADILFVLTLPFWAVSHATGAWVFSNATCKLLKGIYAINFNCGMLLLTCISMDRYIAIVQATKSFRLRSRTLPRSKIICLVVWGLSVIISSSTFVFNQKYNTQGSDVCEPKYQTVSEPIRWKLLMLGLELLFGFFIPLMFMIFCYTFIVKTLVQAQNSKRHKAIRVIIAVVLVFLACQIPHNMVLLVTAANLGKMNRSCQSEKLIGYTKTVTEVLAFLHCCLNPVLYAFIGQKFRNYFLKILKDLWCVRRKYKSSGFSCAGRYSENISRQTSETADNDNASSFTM
How it was run: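 Cryopreserved activated human CD4+ CCR6-enriched T cells at 2.5×10^6/mL in HBSS/20 mM HEPES/0.005% P-104, loaded with Calcium 4 dye. Compound final 10 µM to 0.035 nM in 0.5% DMSO, followed by CCL20 stimulation. Calcium flux read on FLIPR Tetra. % effect taken relative to on-plate controls; IC50 from a four-parameter logistic fit.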

[10] = target: T3, C-X-C chemokine receptor type 1 (Homo sapiens) (UniProt P25024); assay: Antagonist activity at CXCR1 (unknown origin) stably expressed in HEK293 cells assessed as reduction in IL-8-induced intracellular calcium change up to 10000 nM incubated for 15 mins followed by IL-8-stimulation and measured after 15 mins by cAMP-d2/Eu-Anti-cAM based fluorescence assay; type: functional, cell-based; conditions: dose nM <=10000, time 30.0 min, in the assay text read “intracellular cAMP change” for “intracellular calcium change”
T3 sequence (whole entry): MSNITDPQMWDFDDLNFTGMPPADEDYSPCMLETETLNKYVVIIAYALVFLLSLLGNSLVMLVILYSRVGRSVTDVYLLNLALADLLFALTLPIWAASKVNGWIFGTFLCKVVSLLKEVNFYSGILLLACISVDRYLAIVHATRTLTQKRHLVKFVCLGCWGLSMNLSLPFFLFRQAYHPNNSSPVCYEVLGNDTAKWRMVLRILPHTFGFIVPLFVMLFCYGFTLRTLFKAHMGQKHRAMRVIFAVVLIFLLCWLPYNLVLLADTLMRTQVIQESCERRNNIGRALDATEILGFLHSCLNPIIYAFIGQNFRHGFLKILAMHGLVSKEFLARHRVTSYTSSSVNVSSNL
How it was run: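 HEK293 cells overexpressing CXCR1, trypsin-dissociated, 2000 cells/well. Compound in a 10-point 4-fold series, 15 min at rt, then forskolin 4.4 µM plus IL-8 100 nM (in the added solution) for 15 min at rt. cAMP measured with cAMP-d2/Eu-anti-cAMP HTRF, 60 min at rt, read at 665/615 nm.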

MEF = assay: Cytotoxicity against MEF cells assessed as reduction in cell viability up to 1000 nM by CellTiter-Glo assay; type: cell-based; conditions: mouse
How it was run: (§3)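 Cell viability measured with CellTiter-Glo ATP luminescence at compound concentrations up to 1000 nM.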

MDA-MB-231 = assay: Cytotoxicity against human MDA-MB-231 cells assessed as reduction in cell viability up to 1000 nM by CellTiter-Glo assay; type: functional, cell-based; conditions: dose nM <=1000; how it was run: as §3
Hepa1-6 = assay: Cytotoxicity against […] cells assessed as reduction in cell viability up to 1000 nM by CellTiter-Glo assay; type: functional, cell-based; conditions: dose nM <=1000
[11] = Half life in rat liver microsomes at 1 uM preincubated for 10 mins followed by NADPH addition and measured up to 60 mins by LC-MS/MS analysis; type: ADME, Microsome; conditions: time <=70 min
[12] = Apparent permeability across apical to basal side in human Caco2 cells at 10 uM after 90 mins by LC-MS/MS analysis; type: ADME, cell-based; conditions: Caco-2; how it was run: as §2
[13] = target: Voltage-gated inwardly rectifying potassium channel KCNH2 (Homo sapiens, UniProt Q12809); assay: Inhibition of human ERG stably expressed in CHO cells after 4 mins; type: cell-based
How it was run: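 hERG-expressing CHO cells on automated QPatch. Holding potential -80 mV, 500 ms step to +20 mV, tail current measured at -50 mV, pulses every 20 s. External solution 4 mM K⁺, 1 mM Mg²⁺, 2 mM Ca²⁺. Effect quantified 4 min after compound application.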

CYP2D6, sequence (P10635 whole entry): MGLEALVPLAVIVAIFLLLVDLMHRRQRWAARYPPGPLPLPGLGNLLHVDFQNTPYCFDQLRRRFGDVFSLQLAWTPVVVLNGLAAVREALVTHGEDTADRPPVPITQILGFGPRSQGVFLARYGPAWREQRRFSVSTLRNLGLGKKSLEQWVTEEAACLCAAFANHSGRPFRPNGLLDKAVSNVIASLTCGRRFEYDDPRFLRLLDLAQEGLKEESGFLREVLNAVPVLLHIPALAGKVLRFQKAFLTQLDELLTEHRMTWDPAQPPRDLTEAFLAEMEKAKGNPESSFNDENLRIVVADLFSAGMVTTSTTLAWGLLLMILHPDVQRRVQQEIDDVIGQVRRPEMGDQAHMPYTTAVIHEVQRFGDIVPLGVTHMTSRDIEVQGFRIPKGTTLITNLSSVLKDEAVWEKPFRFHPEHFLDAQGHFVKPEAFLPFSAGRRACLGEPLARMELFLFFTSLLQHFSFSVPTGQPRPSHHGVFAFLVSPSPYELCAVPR
Voltage-gated inwardly rectifying potassium channel KCNH2, sequence (Q12809 whole entry): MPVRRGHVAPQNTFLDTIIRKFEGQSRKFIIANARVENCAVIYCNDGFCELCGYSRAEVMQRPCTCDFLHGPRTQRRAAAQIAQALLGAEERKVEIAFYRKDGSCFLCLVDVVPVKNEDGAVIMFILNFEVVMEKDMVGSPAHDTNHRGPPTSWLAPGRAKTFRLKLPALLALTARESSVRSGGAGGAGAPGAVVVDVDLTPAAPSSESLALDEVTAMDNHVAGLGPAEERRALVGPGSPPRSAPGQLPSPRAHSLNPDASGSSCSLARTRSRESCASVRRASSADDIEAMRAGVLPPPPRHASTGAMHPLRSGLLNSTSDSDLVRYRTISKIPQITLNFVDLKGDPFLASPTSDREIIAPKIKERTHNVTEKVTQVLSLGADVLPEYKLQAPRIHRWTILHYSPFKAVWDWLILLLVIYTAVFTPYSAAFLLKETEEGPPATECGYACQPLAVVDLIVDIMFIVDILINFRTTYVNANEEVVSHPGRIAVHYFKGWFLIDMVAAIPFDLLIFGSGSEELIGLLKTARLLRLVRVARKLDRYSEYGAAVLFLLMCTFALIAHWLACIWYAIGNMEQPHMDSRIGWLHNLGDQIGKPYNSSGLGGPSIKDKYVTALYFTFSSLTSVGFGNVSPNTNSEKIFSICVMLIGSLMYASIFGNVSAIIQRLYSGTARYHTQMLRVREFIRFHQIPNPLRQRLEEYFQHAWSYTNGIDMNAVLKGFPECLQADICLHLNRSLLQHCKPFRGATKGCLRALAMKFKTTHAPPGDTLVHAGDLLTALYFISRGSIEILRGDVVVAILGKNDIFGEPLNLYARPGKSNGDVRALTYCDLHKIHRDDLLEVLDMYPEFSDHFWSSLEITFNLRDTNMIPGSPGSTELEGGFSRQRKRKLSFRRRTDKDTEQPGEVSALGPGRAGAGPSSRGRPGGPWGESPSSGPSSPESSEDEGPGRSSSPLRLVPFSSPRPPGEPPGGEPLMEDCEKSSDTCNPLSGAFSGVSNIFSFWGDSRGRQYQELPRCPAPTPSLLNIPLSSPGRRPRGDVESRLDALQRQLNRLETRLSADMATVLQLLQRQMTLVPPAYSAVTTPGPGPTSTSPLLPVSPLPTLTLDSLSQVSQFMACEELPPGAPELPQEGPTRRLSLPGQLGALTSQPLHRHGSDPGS
CYP3A4, sequence (P08684 whole entry): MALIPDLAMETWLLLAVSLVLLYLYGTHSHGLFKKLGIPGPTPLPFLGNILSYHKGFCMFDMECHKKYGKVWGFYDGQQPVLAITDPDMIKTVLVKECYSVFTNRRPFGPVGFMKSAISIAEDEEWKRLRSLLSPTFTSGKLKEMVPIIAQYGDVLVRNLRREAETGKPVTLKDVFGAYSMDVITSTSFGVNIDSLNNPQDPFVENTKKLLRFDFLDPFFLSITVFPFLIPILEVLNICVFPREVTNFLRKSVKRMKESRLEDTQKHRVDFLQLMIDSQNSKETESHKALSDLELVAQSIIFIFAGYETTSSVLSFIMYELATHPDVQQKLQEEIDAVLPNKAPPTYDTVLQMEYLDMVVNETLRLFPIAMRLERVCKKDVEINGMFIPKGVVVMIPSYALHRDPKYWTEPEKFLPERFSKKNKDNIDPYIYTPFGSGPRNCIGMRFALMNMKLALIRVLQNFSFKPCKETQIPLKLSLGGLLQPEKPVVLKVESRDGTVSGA

Row | Structure (SMILES) | IC50 [1] [nM] | other results
1 | Cc1nc(CN(C)C2CCCc3cccnc32)cc(N2CCN(C)CC2)n1 (racemic) | 12 | –
2 | CCN1CCN(c2cc(CN(C)[C@H]3CCCc4cccnc43)nc(C)n2)CC1 | 10 | –
3 | CCc1nc(CN(C)C2CCCc3cccnc32)cc(N2CCN(C)CC2)n1 (racemic) | 25 | –
4 | CN1CCN(c2cc(CN(C)C3CCCc4cccnc43)nc(-c3cnn(C)c3)n2)CC1 (racemic) | 1290 | –
5 | Cc1nc(CN(C)[C@H]2CCCc3cccnc32)cc(N2CCN3CCC[C@H]3C2)n1 | 18 | –
6 | Cc1nc(CN(C)[C@H]2CCCc3cccnc32)cc(NCCCN2CCOCC2)n1 | 36 | –
7 | Cc1nc(CN(C)[C@H]2CCCc3cccnc32)cc(N2CCN(C3COC3)CC2)n1 | 130 | –
8 | CC(C)Oc1nc(CN(C)C2CCCc3cccnc32)cc(N2CCN(C)CC2)n1 (racemic) | 151 | –
9 | Cc1nc(CN(C)[C@H]2CCCc3cccnc32)cc(N2CCC(N3CCOCC3)CC2)n1 | 101 | –
10 | COc1nc(CN(C)C2CCCc3cccnc32)cc(N2CCN(C)CC2)n1 (racemic) | 25 | –
11 | Cc1nc(CN(CC2CC2)C2CCCc3cccnc32)cc(N2CCN(C)CC2)n1 (racemic) | 51 | –
12 | CCN(Cc1cc(N2CCN(C)CC2)nc(C)n1)C1CCCc2cccnc21 (racemic) | 17 | –
13 | Cc1nc(CN(C)[C@H]2CCCc3cccnc32)cc(N2CCN(C)C[C@H]2C)n1 | 21 | –
14 | Cc1nc(CN(C)[C@H]2CCCc3cccnc32)cc(N2CCC(N3CCN(C)CC3)CC2)n1 | 96 | –
15 | CC(C)Nc1nc(CN(C)C2CCCc3cccnc32)cc(N2CCN(C)CC2)n1 (racemic) | 930 | –
16 | CN1CCN(c2cc(CN(C)C3CCCc4cccnc43)nc(N(C)C)n2)CC1 (racemic) | > 10000 | –
17 | CN1CCN(c2cc(CN(C)C3CCCc4cccnc43)nc(-c3ccccc3)n2)CC1 (racemic) | 2890 | –
18 | Cc1nc(CN(C)[C@H]2CCCc3cccnc32)cc(N2CCN3CCC[C@@H]3C2)n1 | 30 | –
19 | CN1CCN(c2cc(CN(C)C3CCCc4cccnc43)nc(N3CCOCC3)n2)CC1 (racemic) | 2440 | –

Row | Structure (SMILES) | IC50 [1] [nM] | other results
20 | Cc1nc(CN(C)[C@H]2CCCc3cccnc32)cc(N2CCN(C)C[C@@H]2C)n1 | 14 | –
21 | Cc1nc(CN(C)C2CCCc3cccnc32)c(F)c(N2CCN(C)CC2)n1 (racemic) | 12 | –
22 | Cc1nc(CN(C)[C@H]2CCCc3cccnc32)cc(NCCN2CCOCC2)n1 | 66 | –
23 | Cc1nc(CN(C)[C@H]2CCCc3cccnc32)cc(N2CCN(C)CC2)n1 | 8.8 | inhibition at 10 min, 10 µM (CYP3A4): 48%; efflux ratio at 1.5 h, 10 µM [2]: 0.86; fraction unbound [3]: 0.18; inhibition at 10 min, 10 µM (CYP2D6): 57%; IC50 [4]: 0.02 nM; fraction unbound [5]: 0.11; Activity [6]: Active; fraction unbound [7]: 0.01; CLint scaled at 1 µM [8]: 1570 mL/min/kg; Activity (L929): Non-Toxic; Activity [9]: inactive; Activity [10]: inactive; Activity (MEF): Non-Toxic; Activity (MDA-MB-231): inactive; Activity (Hepa1-6): inactive; half-life at 1 µM [11]: 1.6 min; Papp A→B at 1.5 h, 10 µM [12]: 27 ×10⁻⁶ cm/s; IC50 [13]: 8000 nM
24 | CN1CCN(c2cc(CN(C)C3CCCc4cccnc43)nc(C3CC3)n2)CC1 (racemic) | 23 | –
25 | Cc1nc(CN(C)[C@H]2CCCc3cccnc32)cc(N2CCN(C)[C@@H](C)C2)n1 | 14 | –
26 | Cc1nc(CN(C)[C@H]2CCCc3cccnc32)cc(N2C[C@@H](C)N(C)[C@@H](C)C2)n1 | 8.3 | –
27 | Cc1nc(CN(C)[C@H]2CCCc3cccnc32)cc(N2CCN(C3CC3)CC2)n1 | 70 | –
28 | Cc1nc(CN(C)[C@H]2CCCc3cccnc32)cc(N2CCN(C)[C@H](C)C2)n1 | 8.3 | –
29 | CCOc1nc(CN(C)C2CCCc3cccnc32)cc(N2CCN(C)CC2)n1 (racemic) | 78 | –
30 | Cc1nc(CN(C)C2CCCc3cccnc32)c(C#N)c(N2CCN(C)CC2)n1 (racemic) | 33 | –
31 | CN1CCN(c2cc(CN(C)C3CCCc4cccnc43)nc(N(C)CCO)n2)CC1 (racemic) | 792 | –
32 | Cc1nc(CN(C)[C@H]2CCCc3cccnc32)cc(N(C)CCO)n1 | > 10000 | –
33 | CN1CCN(c2cc(CN(C)C3CCCc4cccnc43)nc(N3CCCC3)n2)CC1 (racemic) | > 10000 | –
34 | CN1CCN(c2cc(CN(C)C3CCCc4cccnc43)nc(N)n2)CC1 (racemic) | 23 | –
35 | CN1CCN(c2cc(CN(C)[C@H]3CCCc4cccnc43)nc(C(F)(F)F)n2)CC1 | 293 | –
36 | CCNc1nc(CN(C)C2CCCc3cccnc32)cc(N2CCN(C)CC2)n1 (racemic) | 105 | –
37 | CNc1nc(CN(C)C2CCCc3cccnc32)cc(N2CCN(C)CC2)n1 (racemic) | 58 | –
38 | CC(C)c1nc(CN(C)C2CCCc3cccnc32)cc(N2CCN(C)CC2)n1 (racemic) | 256 | –
